ChEMBL document CHEMBL1221194, “Forward chemical genetic approach identifies new role for GAPDH in insulin signaling” (Nat Chem Biol, 2007)
Active and inactive are the calls of the source. No cut-off for these calls is given here.

How the values were obtained:
[1] = biological target: Glyceraldehyde-3-phosphate dehydrogenase (Oryctolagus cuniculus) (UniProt P46406); test: Induction of rabbit GAPDH tetramer segregation into monomers at 10 uM after 30 mins by SDS-PAGE
In short: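 Purified rabbit muscle GAPDH was incubated with compound at 0.4, 2 or 10 µM for 30 min at 4 °C. Samples were then chemically cross-linked, resolved by SDS-PAGE and silver-stained. Tetramer and monomer bands were compared.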

[2] = biological target: Glyceraldehyde-3-phosphate dehydrogenase (Oryctolagus cuniculus) (UniProt P46406); test: Inhibition of rabbit GAPDH glycolytic activity at > 50 uM
[3] = biological target: Glyceraldehyde-3-phosphate dehydrogenase (Mus musculus) (UniProt P16858); test: Inhibition of GAPDH in mouse 3T3L1 lysate assessed as inhibition of conversion of Ptdlns(3, 4, 5)P3 to PIP2 by fluorescent phosphoinositide TLC
Sequence of Glyceraldehyde-3-phosphate dehydrogenase (Mus musculus) (P16858 whole entry): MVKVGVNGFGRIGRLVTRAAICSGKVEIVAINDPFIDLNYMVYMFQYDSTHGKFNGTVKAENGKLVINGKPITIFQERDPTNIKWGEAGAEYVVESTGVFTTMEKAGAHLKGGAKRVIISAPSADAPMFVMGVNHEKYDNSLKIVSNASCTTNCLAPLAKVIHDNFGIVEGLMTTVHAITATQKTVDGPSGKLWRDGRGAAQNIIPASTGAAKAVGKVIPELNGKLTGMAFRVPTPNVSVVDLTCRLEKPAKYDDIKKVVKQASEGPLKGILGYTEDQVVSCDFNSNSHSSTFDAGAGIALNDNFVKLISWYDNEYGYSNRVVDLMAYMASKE
In short: (§1)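 3T3-L1 preadipocyte lysate (5 µl) in 50 mM ammonium carbonate pH 8.0 with 2 mM DTT. Compound present, reaction started with C6-NBD6-PtdIns(3,4,5)P3 or PtdIns(4,5)P2, run 2 h at 25 °C. Products resolved by TLC on oxalate-treated silica. Hydrolyzed spot quantified as fraction of total fluorescence; s.d. from two independent experiments.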

3T3-L1 [4] = test: Inhibition of conversion of Ptdlns(3, 4, 5)P3 to PIP2 in GAPDH depleted mouse 3T3L1 lysate by fluorescent phosphoinositide TLC; type: functional
In short: (§2)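 3T3-L1 lysate immunodepleted of GAPDH, run in 25 µl ammonium carbonate/DTT buffer pH 8.0 with fluorescent PtdIns(3,4,5)P3 or PtdIns(4,5)P2 substrate. Run with or without exogenous GAPDH ([…]), compound tested in the presence of GAPDH, 2 h at 25 °C. Sampled every 20 min and resolved by TLC. Hydrolyzed/total spot fluorescence; two independent experiments.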

[5] = biological target: Glyceraldehyde-3-phosphate dehydrogenase (Mus musculus) (UniProt P16858); test: Inhibition of GAPDH in mouse 3T3L1 […] assessed as increase in Ptdlns(4, 5)P2 level by immunofluorescence method
In short: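 Whole 3T3-L1 cells given compound in PBS for 1 min, DMSO as control, then fixed in 4% formaldehyde. Stained with antibody to PtdIns(4,5)P2 and imaged by fluorescence microscopy (ex 488/em 510 nm). Intensity normalized to DMSO control; s.d. from 15 images over three independent experiments.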

Caenorhabditis elegans [6] = test: inhibition of GAPDH in Caenorhabditis elegans e1370 daf-2 mutant assessed as inhibition of dauer formation
In short: (§3)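 C. elegans daf-2 (e1370) kept in M9 buffer with 2% E. coli OP50 culture and compound ([…]), 4 d at 25 °C. Young adult-size animals counted in solution.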

[7] = biological target: Glyceraldehyde-3-phosphate dehydrogenase (Mus musculus) (UniProt P16858); test: Inhibition of GAPDH in mouse 3T3-L1 cells assessed as 2-NBD-glucose uptake after 15 mins; type: cell-based
In short: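 3T3-L1 preadipocytes grown overnight in DMEM with 10% heat-inactivated newborn calf serum, washed and held in PBS 5 min. Compound applied with 2-NBD-glucose ([…]) for 15 min at 37 °C. Cells washed, lysed in 0.1 M potassium phosphate pH 10 with 1% Triton X-100, DMSO added. Fluorescence read at ex 466/em 540 nm.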

[8] = biological target: Glyceraldehyde-3-phosphate dehydrogenase (Homo sapiens, UniProt P04406); test: Inhibition of GAPDH
Sequence of Glyceraldehyde-3-phosphate dehydrogenase (Homo sapiens, UniProt P04406) (P04406 whole entry): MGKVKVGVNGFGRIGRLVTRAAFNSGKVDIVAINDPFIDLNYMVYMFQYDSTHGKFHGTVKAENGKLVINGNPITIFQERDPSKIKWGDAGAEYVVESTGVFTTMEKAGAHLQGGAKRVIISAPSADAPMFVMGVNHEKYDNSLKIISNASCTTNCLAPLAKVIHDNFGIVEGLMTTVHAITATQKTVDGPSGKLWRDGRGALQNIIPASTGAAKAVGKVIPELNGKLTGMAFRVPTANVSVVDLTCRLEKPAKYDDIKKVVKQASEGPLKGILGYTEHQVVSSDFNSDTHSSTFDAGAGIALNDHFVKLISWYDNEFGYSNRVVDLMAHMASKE
In short: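 Purified rabbit muscle GAPDH was tested in vitro for its glycolytic enzymatic activity. The read-out was the half-maximal inhibitory concentration.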

[9] = Activation of PI3K assessed as tyrosine phosphorylation of p85 subunit
[10] = biological target: Glyceraldehyde-3-phosphate dehydrogenase (Oryctolagus cuniculus, UniProt P46406); test: Inhibition of rabbit GAPDH glycolytic activity
Sequence of Glyceraldehyde-3-phosphate dehydrogenase (Oryctolagus cuniculus, UniProt P46406) (P46406 whole entry): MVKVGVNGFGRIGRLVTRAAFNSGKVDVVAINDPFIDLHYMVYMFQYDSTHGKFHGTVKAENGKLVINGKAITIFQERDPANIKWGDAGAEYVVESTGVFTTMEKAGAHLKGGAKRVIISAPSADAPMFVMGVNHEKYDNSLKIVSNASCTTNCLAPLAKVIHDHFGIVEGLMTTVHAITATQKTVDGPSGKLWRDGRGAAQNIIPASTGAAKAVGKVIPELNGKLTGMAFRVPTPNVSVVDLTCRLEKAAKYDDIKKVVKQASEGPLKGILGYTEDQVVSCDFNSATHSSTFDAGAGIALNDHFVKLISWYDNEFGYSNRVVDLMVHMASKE
In short: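 Enzyme source was purified GAPDH from rabbit muscle, assayed in vitro for its glycolytic enzymatic activity. IC50 was reported as the half-maximal inhibitory concentration.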

3T3-L1 [11] = test: Inhibition of conversion of Ptdlns(4, 5)P2 to PIP in GAPDH depleted mouse 3T3L1 lysate by fluorescent phosphoinositide TLC; type: functional; in short: as §2
[12] = biological target: Glyceraldehyde-3-phosphate dehydrogenase (Mus musculus) (UniProt P16858); test: Induction of GAPDH tetramer segregation into monomers in mouse 3T3L1 lysate at […] after 3 hrs by immunoprecipitation method
[13] = biological target: Glyceraldehyde-3-phosphate dehydrogenase (Mus musculus) (UniProt P16858); test: Inhibition of GAPDH in mouse 3T3L1 lysate assessed as inhibition of conversion of Ptdlns(4, 5)P2 to PIP by fluorescent phosphoinositide TLC; in short: as §1
Caenorhabditis elegans [14] = test: inhibition of GAPDH in Caenorhabditis elegans e1370 daf-2 mutant assessed as inhibition of dauer formation relative to control; in short: as §3

Sequence of Glyceraldehyde-3-phosphate dehydrogenase (Oryctolagus cuniculus) (P46406 whole entry, looked up): as the sequence (P46406 whole entry) above

Row | SMILES | Activity [1] | inhibition [2] | inhibition [3] | inhibition (3T3-L1 [4]) | inhibition [5] | inhibition (Caenorhabditis elegans [6]) | inhibition [7] | IC50 [8] [µM] | Activity [9] | IC50 [10] [µM] | inhibition (3T3-L1 [11]) | Activity [12] | inhibition [13] | inhibition (Caenorhabditis elegans [14]) [%]
1 | C#CCN(C)[C@H](C)Cc1ccccc1 | inactive | – | – | – | – | – | – | – | – | – | – | – | – | –
2 | CCCCNc1nc(NCCOCCOCCNC(=O)c2ccccc2)nc(NCc2ccccn2)n1 | inactive | inactive | inactive | inactive | inactive | inactive | inactive | – | – | – | – | – | – | –
3 | NCCc1cc(O)c(O)cc1O [OXIDOPAMINE] | inactive | – | – | – | – | – | inactive | 8 | – | – | – | – | – | –
4 | O=C(NCCOCCOCCNc1nc(NCCc2ccc(O)c(O)c2)nc(Nc2ccccc2)n1)c1ccccc1 | Active | – | Active | Active | Active | – | Dose-dependent effect | – | inactive | 15 | inactive | Active | Active | 18
